# Laboratory results reported in ChEMBL document CHEMBL3046055, “Synthesis and herbicidal activity of novel N-(2,2,2)-trifluoroethylpyrazole derivatives” (J Agric Food Chem, 2010).
# Experiments:
# Convolvulus arvensis [1] = assay: Herbicidal activity against Convolvulus arvensis assessed as inhibition of fresh weed plant weights at 300 g ai/ha using pre-emergence treatment protocol under field trials conditions measured 30 days post soil treatment relative to untreated control; assay type: functional; conditions: 720 h
# Method in brief: (§1)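 Field pre-emergence trial. Treatments were applied to the soil surface within 24 h after maize planting, at 300, 400, 600 and 800 g a.i. ha^-1. Fresh weight of aerial plant parts was measured 30 days later, and percent inhibition calculated relative to the water-sprayed control.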
# Digitaria sanguinalis [2] = assay: Herbicidal activity against Digitaria sanguinalis (hairy crabgrass) assessed as inhibition of fresh weed plant weights at 600 g ai/ha using pre-emergence treatment protocol under greenhouse conditions relative to untreated control; assay type: functional
# Method in brief: (§2)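 Pre-emergence test in plastic pots kept in a greenhouse at 22-25 °C. Fresh weight of aerial plant parts was measured 20 days later, and percent inhibition calculated relative to water-sprayed controls. Metolachlor served as the positive control. Three replicates were run per concentration.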
# Portulaca oleracea [3] = assay: Herbicidal activity against Portulaca oleracea assessed as inhibition of fresh weed plant weights at 600 g ai/ha using pre-emergence treatment protocol under field trials conditions measured 30 days post soil treatment relative to untreated control; assay type: functional; conditions: 720 h; method in brief: as §1
# Echinochloa crus-galli [4] = assay: Herbicidal activity against Echinochloa crus-galli (barnyard grass) assessed as inhibition of fresh weed plant weights at 600 g ai/ha using pre-emergence treatment protocol under field trials conditions measured 30 days post soil treatment relative to untreated control; assay type: functional; conditions: 720 h; method in brief: as §1
# Portulaca oleracea [5] = assay: Herbicidal activity against Portulaca oleracea assessed as inhibition of fresh weed plant weights at 300 g ai/ha using pre-emergence treatment protocol under field trials conditions measured 30 days post soil treatment relative to untreated control; assay type: functional; conditions: 720 h; method in brief: as §1
# Convolvulus arvensis [6] = assay: Herbicidal activity against Convolvulus arvensis assessed as inhibition of fresh weed plant weights at 600 g ai/ha using pre-emergence treatment protocol under field trials conditions measured 30 days post soil treatment relative to untreated control; assay type: functional; conditions: 720 h; method in brief: as §1
# Zea mays [7] = assay: Toxicity against Zea mays var. SHEN DAN 17 (maize) assessed induction of crop injury at 800 g ai/ha using pre-emergence treatment protocol under field trials conditions measured 30 days post soil treatment; assay type: organism-based; conditions: in vivo, other, 720 h
# Method in brief: (§3)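 Pre-emergence application to soil surface within 24 h after maize planting, at 300, 400, 600 or 800 g a.i. ha^-1. Fresh weight of aerial plant parts measured 30 days later; percentage inhibition calculated relative to water-sprayed control.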
# Digitaria sanguinalis [8] = assay: Herbicidal activity against Digitaria sanguinalis (hairy crabgrass) assessed as inhibition of fresh weed plant weights at 150 g ai/ha using pre-emergence treatment protocol under greenhouse conditions relative to untreated control; assay type: functional; method in brief: as §2
# Echinochloa crus-galli [9] = assay: Herbicidal activity against Echinochloa crus-galli (barnyard grass) assessed as inhibition of fresh weed plant weights at 800 g ai/ha using pre-emergence treatment protocol under field trials conditions measured 30 days post soil treatment relative to untreated control; assay type: functional; conditions: 720 h; method in brief: as §1
# Convolvulus arvensis [10] = assay: Herbicidal activity against Convolvulus arvensis assessed as inhibition of fresh weed plant weights at 400 g ai/ha using pre-emergence treatment protocol under field trials conditions measured 30 days post soil treatment relative to untreated control; assay type: functional; conditions: 720 h; method in brief: as §1
# Portulaca oleracea [11] = assay: Herbicidal activity against Portulaca oleracea assessed as inhibition of fresh weed plant weights at 400 g ai/ha using pre-emergence treatment protocol under field trials conditions measured 30 days post soil treatment relative to untreated control; assay type: functional; conditions: 720 h; method in brief: as §1
# Digitaria sanguinalis [12] = assay: Herbicidal activity against Digitaria sanguinalis (hairy crabgrass) assessed as inhibition of fresh weed plant weights at 300 g ai/ha using pre-emergence treatment protocol under field trials conditions measured 30 days post soil treatment relative to untreated control; assay type: functional; conditions: 720 h; method in brief: as §1
# Portulaca oleracea [13] = assay: Herbicidal activity against Portulaca oleracea assessed as inhibition of root growth at […] measured 7 days post treatment; assay type: functional; set-up: dose or concentration left out as unconfirmed; conditions: 168 h, read-out: GI
# Eleusine indica = assay: Herbicidal activity against Eleusine indica assessed as inhibition of fresh weed plant weights at 300 g ai/ha using pre-emergence treatment protocol under greenhouse conditions relative to untreated control; assay type: functional; method in brief: as §2
# Portulaca oleracea [14] = assay: Herbicidal activity against Portulaca oleracea assessed as inhibition of fresh weed plant weights at 300 g ai/ha using pre-emergence treatment protocol under greenhouse conditions relative to untreated control; assay type: functional; method in brief: as §2
# Echinochloa crus-galli [15] = assay: Herbicidal activity against Echinochloa crus-galli (barnyard grass) assessed as inhibition of fresh weed plant weights at 400 g ai/ha using pre-emergence treatment protocol under field trials conditions measured 30 days post soil treatment relative to untreated control; assay type: functional; conditions: 720 h; method in brief: as §1
# [16] = system: Brassica rapa subsp. oleifera; assay: Toxicity against Brassica rapa subsp. oleifera var. JING GUAN 1 assessed as inhibition of fresh weed plant weights at 600 g ai/ha using pre-emergence treatment protocol under greenhouse conditions relative to untreated control; assay type: organism-based; conditions: in vivo, other; method in brief: as §2
# Portulaca oleracea [17] = assay: Herbicidal activity against Portulaca oleracea assessed as inhibition of shoot growth at […] measured 7 days post treatment; assay type: functional; conditions: 168 h, read-out: GI
# Method in brief: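 Petri-dish agar assay. A 10 g/L stock of compound in acetone was mixed into molten agar; the untreated control was agar without compound. Seeds were placed on the agar surface and the cups were covered with glass lids. Incubation was 25 ± 1 °C, 50-55% RH, 12 h light/12 h dark, for 7 days. Root and shoot lengths were measured and growth inhibition calculated against the control, in three replicates.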
# Zea mays [18] = assay: Toxicity against Zea mays var. SHEN DAN 17 (maize) assessed induction of crop injury at 600 g ai/ha using pre-emergence treatment protocol under field trials conditions measured 30 days post soil treatment; assay type: organism-based; conditions: in vivo, other, 720 h; method in brief: as §3
# [19] = system: Brassica rapa subsp. oleifera; assay: Toxicity against Brassica rapa subsp. oleifera var. JING GUAN 1 assessed as inhibition of fresh weed plant weights at 150 g ai/ha using pre-emergence treatment protocol under greenhouse conditions relative to untreated control; assay type: organism-based; conditions: in vivo, other; method in brief: as §2
# Echinochloa crus-galli [20] = assay: Herbicidal activity against Echinochloa crus-galli (barnyard grass) assessed as inhibition of fresh weed plant weights at 300 g ai/ha using pre-emergence treatment protocol under greenhouse conditions relative to untreated control; assay type: functional; method in brief: as §2
# Digitaria sanguinalis [21] = assay: Herbicidal activity against Digitaria sanguinalis (hairy crabgrass) assessed as inhibition of fresh weed plant weights at 300 g ai/ha using pre-emergence treatment protocol under greenhouse conditions relative to untreated control; assay type: functional; method in brief: as §2
# Echinochloa crus-galli [22] = assay: Herbicidal activity against Echinochloa crus-galli (barnyard grass) assessed as inhibition of shoot growth at […] measured 7 days post treatment; assay type: functional; set-up: dose or concentration left out as unconfirmed; conditions: 168 h, read-out: GI
# Digitaria sanguinalis [23] = assay: Herbicidal activity against Digitaria sanguinalis (hairy crabgrass) assessed as inhibition of fresh weed plant weights at 400 g ai/ha using pre-emergence treatment protocol under field trials conditions measured 30 days post soil treatment relative to untreated control; assay type: functional; conditions: 720 h; method in brief: as §1
# [24] = system: Brassica rapa subsp. oleifera; assay: Toxicity against Brassica rapa subsp. oleifera var. JING GUAN 1 assessed as inhibition of fresh weed plant weights at 300 g ai/ha using pre-emergence treatment protocol under greenhouse conditions relative to untreated control; assay type: organism-based; conditions: in vivo, other; method in brief: as §2
# Digitaria sanguinalis [25] = assay: Herbicidal activity against Digitaria sanguinalis (hairy crabgrass) assessed as inhibition of fresh weed plant weights at 600 g ai/ha using pre-emergence treatment protocol under field trials conditions measured 30 days post soil treatment relative to untreated control; assay type: functional; conditions: 720 h; method in brief: as §1
# Echinochloa crus-galli [26] = assay: Herbicidal activity against Echinochloa crus-galli (barnyard grass) assessed as inhibition of fresh weed plant weights at 300 g ai/ha using pre-emergence treatment protocol under field trials conditions measured 30 days post soil treatment relative to untreated control; assay type: functional; conditions: 720 h; method in brief: as §1
# Convolvulus arvensis [27] = assay: Herbicidal activity against Convolvulus arvensis assessed as inhibition of fresh weed plant weights at 800 g ai/ha using pre-emergence treatment protocol under field trials conditions measured 30 days post soil treatment relative to untreated control; assay type: functional; conditions: 720 h; method in brief: as §1
smiles,measurement,setting,value
Cc1nn(CC(F)(F)F)c(CS(=O)(=O)C2=NOC(C)(C)C2)c1Cl,inhibition at 300 g/ha,Convolvulus arvensis [1],14%
same,inhibition at 600 g/ha,Digitaria sanguinalis [2],100%
same,inhibition at 600 g/ha,Portulaca oleracea [3],95%
same,inhibition at 600 g/ha,Echinochloa crus-galli [4],100%
same,inhibition at 300 g/ha,Portulaca oleracea [5],80%
same,inhibition at 600 g/ha,Convolvulus arvensis [6],27%
same,Activity,Zea mays [7],0%
same,inhibition at 150 g/ha,Digitaria sanguinalis [8],86%
same,inhibition at 800 g/ha,Echinochloa crus-galli [9],100%
same,inhibition at 400 g/ha,Convolvulus arvensis [10],16%
same,inhibition at 400 g/ha,Portulaca oleracea [11],85%
same,inhibition at 300 g/ha,Digitaria sanguinalis [12],95%
same,inhibition of growth,Portulaca oleracea [13],63%
same,inhibition at 300 g/ha,Eleusine indica,99%
same,inhibition at 300 g/ha,Portulaca oleracea [14],97%
same,inhibition at 400 g/ha,Echinochloa crus-galli [15],100%
same,inhibition (INH),[16],11%
same,inhibition of growth at 100000 µg/mL,Portulaca oleracea [17],54%
same,Activity,Zea mays [18],0%
same,inhibition (INH),[19],7%
same,inhibition at 300 g/ha,Echinochloa crus-galli [20],100%
same,inhibition at 300 g/ha,Digitaria sanguinalis [21],97%
same,inhibition of growth,Echinochloa crus-galli [22],84%
same,inhibition at 400 g/ha,Digitaria sanguinalis [23],98%
same,inhibition (INH),[24],12%
same,inhibition at 600 g/ha,Digitaria sanguinalis [25],100%
same,inhibition at 300 g/ha,Echinochloa crus-galli [26],100%
same,inhibition at 800 g/ha,Convolvulus arvensis [27],40%
